Results published in ChEMBL document CHEMBL4334458, “Design, synthesis and antibacterial evaluation of novel 15-membered 11a-azahomoclarithromycin derivatives with the 1, 2, 3-triazole side chain” (Eur J Med Chem, 2019).
Converted amounts (≈) assume the structure as drawn. The source made the active and inactive calls. No cut-off for these calls is given here.

Columns and labels:
Staphylococcus aureus [1] = experiment: Antibacterial activity against methicillin-resistant Staphylococcus aureus ATCC 43300 incubated for 24 hrs by broth dilution method; type: functional; settings: ATCC 43300, 24 h
Streptococcus pneumoniae [2] = experiment: Bactericidal activity against erythromycin-resistant Streptococcus pneumoniae AB11 expressing the ermB and mefA incubated for 24 hrs followed by re-plating on tryptic soy agar plates for 24 hrs by broth microdilution assay; type: functional
Procedure, shortened: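 Follows the 24 h, 37 °C CAMH broth microdilution MIC plate; contents of clear wells plated onto tryptic soy agar and incubated 24 h at 37 °C; MBC taken as the lowest concentration giving no colonies.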

Bacillus subtilis = experiment: Antibacterial activity against penicillin-susceptible Bacillus subtilis ATCC 9372 incubated for 24 hrs by broth dilution method; type: functional; settings: ATCC 9372, 24 h
Procedure, shortened: (§1)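 CLSI broth microdilution in cation-adjusted Mueller-Hinton broth. Twofold dilutions spanned 0.25–128 or 0.5–256 µg/mL, with CAM and AZM as controls. Log-phase bacteria were added and incubated 24 h at 37 °C. MIC was read by turbidity as the concentration of the last clear well.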

Escherichia coli = experiment: Antibacterial activity against penicillin-susceptible Escherichia coli ATCC 25922 incubated for 24 hrs by broth dilution method; type: functional; settings: ATCC 25922, 24 h; procedure, shortened: as §1
Streptococcus pyogenes [3] = experiment: Antibacterial activity against erythromycin-susceptible Streptococcus pyogenes 1 clinical isolate incubated for 24 hrs by broth dilution method; type: functional; procedure, shortened: as §1
Staphylococcus aureus [4] = experiment: Antibacterial activity against erythromycin-susceptible Staphylococcus aureus ATCC 25923 incubated for 24 hrs by broth dilution method; type: functional; settings: ATCC 25923, 24 h; procedure, shortened: as §1
Streptococcus pneumoniae [5] = experiment: Bacteriostatic activity against erythromycin-resistant Streptococcus pneumoniae AB11 expressing the ermB and mefA by time-kill curve assay; type: functional, organism-based
Streptococcus pneumoniae [6] = experiment: Antibacterial activity against erythromycin-resistant Streptococcus pneumoniae B1 expressing the ermB incubated for 24 hrs by broth dilution method; type: functional
Pseudomonas aeruginosa = experiment: Antibacterial activity against penicillin-susceptible Pseudomonas aeruginosa ATCC 27853 incubated for 24 hrs by broth dilution method; type: functional; settings: ATCC 27853, 24 h; procedure, shortened: as §1
Streptococcus pyogenes [7] = experiment: Antibacterial activity against erythromycin-resistant Streptococcus pyogenes 2 clinical isolate incubated for 24 hrs by broth dilution method; type: functional
Streptococcus pneumoniae [8] = experiment: Ratio of MBC to MIC for erythromycin-resistant Streptococcus pneumoniae AB11 expressing the ermB and mefA; type: functional
Streptococcus pneumoniae [9] = experiment: Antibacterial activity against erythromycin-resistant Streptococcus pneumoniae AB11 expressing the ermB and mefA incubated for 24 hrs by broth dilution method; type: functional
Staphylococcus aureus [10] = experiment: Antibacterial activity against penicillin-resistant Staphylococcus aureus ATCC 31007 incubated for 24 hrs by broth dilution method; type: functional; settings: ATCC 31007, 24 h
Streptococcus pneumoniae [11] = experiment: Bacteriostatic activity against erythromycin-resistant Streptococcus pneumoniae AB11 expressing the ermB and mefA at 1 to 4 times MIC incubated for 9 to 24 hrs by time-kill curve assay; type: functional, organism-based
Streptococcus pneumoniae [12] = experiment: Bactericidal activity against erythromycin-resistant Streptococcus pneumoniae AB11 expressing the ermB and mefA at 1 to 4 times MIC incubated for up to 9 hrs by time-kill curve assay; type: functional, organism-based
Staphylococcus aureus [13] = experiment: Bactericidal activity against erythromycin-susceptible Staphylococcus aureus ATCC 25923 incubated for 24 hrs followed by re-plating on tryptic soy agar plates for 24 hrs by broth microdilution assay; type: functional; settings: ATCC 25923, 24 h
Procedure, shortened: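 Built on the broth microdilution MIC set-up (CAMH, 24 h, 37 °C). After 24 h, contents of clear wells were plated on tryptic soy agar and incubated 24 h at 37 °C. MBC was taken as the lowest concentration giving no colonies.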

MCF7 = experiment: Cytotoxicity against human MCF7 cells assessed as viable cells up to 32 ug/ml incubated for 24 hrs by MTT assay; type: cell-based; settings: mcf7, 24 h
Procedure, shortened: (§2)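 MCF-7 cells were seeded at 10^4 cells/well and allowed to settle overnight. Compound was added for 24 h, with CAM as control and DMSO as vehicle control. MTT (5 mg/mL stock) was then added for 4 h at 37 °C, formazan dissolved in DMSO for 10 min, and absorbance read at 570 nm. Read-out was percent viable cells.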

Staphylococcus aureus [14] = experiment: Ratio of MBC to MIC for erythromycin-susceptible Staphylococcus aureus ATCC 25923; type: functional
[15] = Cytotoxicity against human MCF7 cells assessed as viable cells at 64 to 128 ug/ml incubated for 24 hrs by MTT assay relative to control; type: cell-based; settings: read-out: Activity; procedure, shortened: as §2

SMILES | MIC (Staphylococcus aureus [1]) [µg/mL] | MBC (Streptococcus pneumoniae [2]) [µg/mL] | MIC (Bacillus subtilis) [µg/mL] | MIC (Escherichia coli) [µg/mL] | MIC (Streptococcus pyogenes [3]) [µg/mL] | MIC (Staphylococcus aureus [4]) [µg/mL] | Activity (Streptococcus pneumoniae [5]) | MIC (Streptococcus pneumoniae [6]) [µg/mL] | MIC (Pseudomonas aeruginosa) [µg/mL] | MIC (Streptococcus pyogenes [7]) [µg/mL] | Ratio (Streptococcus pneumoniae [8]) | MIC (Streptococcus pneumoniae [9]) [µg/mL] | MIC (Staphylococcus aureus [10]) [µg/mL] | Activity (Streptococcus pneumoniae [11]) | Activity (Streptococcus pneumoniae [12]) | MBC (Staphylococcus aureus [13]) [µg/mL] | Activity (MCF7) | Ratio (Staphylococcus aureus [14]) | viability at 24 h [15] [%]
CCCCc1ccc(-c2cn(C[C@@H]3CN(C)C[C@@H](C)[C@@H](O)[C@H](C)C[C@@](C)(OC)[C@H](O[C@@H]4O[C@H](C)C[C@H](N(C)C)[C@H]4O)[C@@H](C)[C@H](O[C@H]4C[C@@](C)(OC)[C@@H](O)[C@H](C)O4)[C@@H](C)C(=O)O3)nn2)cc1 | 8 (≈ 8.71 µM) | 64 (≈ 69.7 µM) | 32 (≈ 34.8 µM) | > 128 | 8 (≈ 8.71 µM) | 8 (≈ 8.71 µM) | Dose-dependent effect | 64 (≈ 69.7 µM) | > 128 | 8 (≈ 8.71 µM) | 8 | 8 (≈ 8.71 µM) | 8 (≈ 8.71 µM) | Active | Active |  |  |  | 
CO[C@]1(C)C[C@@H](C)[C@H](O)[C@H](C)CN(C)C[C@H](COCc2cn(-c3ccccn3)nn2)OC(=O)[C@H](C)[C@@H](O[C@H]2C[C@@](C)(OC)[C@@H](O)[C@H](C)O2)[C@H](C)[C@H]1O[C@@H]1O[C@H](C)C[C@H](N(C)C)[C@H]1O | > 256 |  | ≤ 0.25 | 64 (≈ 71.7 µM) | 0.5 (≈ 0.56 µM) | ≤ 0.25 |  | > 256 | 16 (≈ 17.9 µM) | 128 (≈ 143 µM) |  | 128 (≈ 143 µM) | > 256 |  |  | > 128 | Non-Toxic | >512 | 
CO[C@]1(C)C[C@@H](C)[C@H](O)[C@H](C)CN(C)C[C@H](COCc2cn(-c3ccccc3)nn2)OC(=O)[C@H](C)[C@@H](O[C@H]2C[C@@](C)(OC)[C@@H](O)[C@H](C)O2)[C@H](C)[C@H]1O[C@@H]1O[C@H](C)C[C@H](N(C)C)[C@H]1O | > 256 |  | ≤ 0.25 | 64 (≈ 71.7 µM) | 0.25 (≈ 0.28 µM) | ≤ 0.25 |  | > 256 | 16 (≈ 17.9 µM) | 128 (≈ 143 µM) |  | 128 (≈ 143 µM) | > 256 |  |  | 128 (≈ 143 µM) |  | >512 | 60
COc1cccc(-n2cc(COC[C@H]3CN(C)C[C@@H](C)[C@@H](O)[C@H](C)C[C@@](C)(OC)[C@H](O[C@@H]4O[C@H](C)C[C@H](N(C)C)[C@H]4O)[C@@H](C)[C@H](O[C@H]4C[C@@](C)(OC)[C@@H](O)[C@H](C)O4)[C@@H](C)C(=O)O3)nn2)c1 | > 256 |  | ≤ 0.25 | 64 (≈ 69.4 µM) | 0.5 (≈ 0.542 µM) | ≤ 0.25 |  | > 256 | 32 (≈ 34.7 µM) | 128 (≈ 139 µM) |  | 128 (≈ 139 µM) | > 256 |  |  | > 128 |  | >512 | 60
